In ChEMBL document CHEMBL1133678, “Synthesis of new indeno[1,2-c]isoquinolines: cytotoxic non-camptothecin topoisomerase I inhibitors” (2000):

Columns and labels:
SF-539 = test: Antiproliferative activity was determined for 50% growth inhibition against human CNS SF-539 cell line; type: functional
Outline: (§1)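 Human cancer cell lines from the roughly 55-line panel. GI50 is the concentration giving 50% growth inhibition. The test range was 10^-4 to 10^-8 M. Values outside the range were set to the minimum (10^-8 M) or the maximum (10^-4 M).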

DU-145 [1] = test: Antiproliferative activity was determined for 50% growth inhibition against human Prostate c; type: functional; settings: DU-145, Prostate gland; outline: as §1
HOP-62 = test: Antiproliferative activity was determined for 50% growth inhibition against human lung HOP-62 cell line; type: functional; outline: as §1
HCT-116 = test: Antiproliferative activity was determined for 50% growth inhibition against human colon HCT116 cell line; type: functional; outline: as §1
MDA-MB-435 = test: Antiproliferative activity was determined for 50% growth inhibition against human breast MDA-MB-435 cell line; type: functional; outline: as §1
OVCAR-3 = test: Antiproliferative activity was determined for 50% growth inhibition against human ovarian OVCAR-3 cell line; type: functional; outline: as §1
SN12C = test: Antiproliferative activity was determined for 50% growth inhibition against human renal SN12C cell line; type: functional; outline: as §1
UACC-62 = test: Antiproliferative activity was determined for 50% growth inhibition against human melanoma UACC-62 cell line; type: functional; outline: as §1
[2] = test system: Panel (Carcinoma cell lines); test: Mean graph midpoint for growth inhibition of all human cancer cell lines; type: functional; set-up: unit: µM
Outline: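 Mean graph midpoint across all cell lines successfully tested in the roughly 55-line human cancer panel. Each line's GI50 is the 50% growth-inhibition concentration, tested over 10^-4 to 10^-8 M. Out-of-range values were set to 10^-8 M or 10^-4 M before averaging.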

DU-145 [3] = test: Antiproliferative activity was determined for 50% growth inhibition against human Prostate DU-145 cell line; type: functional; outline: as §1
[4] = target: T1, DNA topoisomerase 1 (Homo sapiens) (UniProt P11387); test: Inhibitory activity of compound against human recombinant DNA topoisomerase I mediated DNA cleavage; Weak activity
T1 sequence (whole entry): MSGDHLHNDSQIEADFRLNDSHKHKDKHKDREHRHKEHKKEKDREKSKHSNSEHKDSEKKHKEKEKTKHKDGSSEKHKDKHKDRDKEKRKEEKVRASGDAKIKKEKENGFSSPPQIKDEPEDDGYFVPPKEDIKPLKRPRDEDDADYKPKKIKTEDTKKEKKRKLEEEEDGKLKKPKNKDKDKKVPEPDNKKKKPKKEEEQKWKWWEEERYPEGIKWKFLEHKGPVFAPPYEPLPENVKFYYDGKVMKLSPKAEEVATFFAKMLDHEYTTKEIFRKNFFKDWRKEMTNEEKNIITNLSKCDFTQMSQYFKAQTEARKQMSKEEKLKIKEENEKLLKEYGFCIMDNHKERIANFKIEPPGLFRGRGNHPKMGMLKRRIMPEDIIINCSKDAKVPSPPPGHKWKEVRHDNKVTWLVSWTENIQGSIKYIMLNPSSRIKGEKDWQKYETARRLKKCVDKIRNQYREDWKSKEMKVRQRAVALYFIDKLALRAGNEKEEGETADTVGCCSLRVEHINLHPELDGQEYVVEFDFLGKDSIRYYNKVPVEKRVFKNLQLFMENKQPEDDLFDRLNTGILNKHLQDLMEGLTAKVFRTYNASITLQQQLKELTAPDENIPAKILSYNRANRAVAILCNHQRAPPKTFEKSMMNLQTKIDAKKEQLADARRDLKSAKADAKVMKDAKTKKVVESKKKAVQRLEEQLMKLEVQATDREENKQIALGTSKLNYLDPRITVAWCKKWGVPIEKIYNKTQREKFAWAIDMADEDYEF

COc1cc2c3c(n(CCCNCCO)c(=O)c2cc1OC)-c1cc2c(cc1C3=O)OCO2.Cl
GI50 (SF-539): 0.04 µM | GI50 (DU-145 [1]): < 0.01 µM | GI50 (HOP-62; Homo sapiens, HOP-62): 0.02 µM | GI50 (HCT-116; Homo sapiens, HCT-116): 0.1 µM | GI50 (MDA-MB-435; Homo sapiens, MDA-MB-435): 0.79 µM | GI50 (OVCAR-3): 0.35 µM | GI50 (SN12C; Homo sapiens, SN12C): < 0.01 µM | GI50 (UACC-62; Homo sapiens, UACC-62): 0.03 µM | MGM [2]: 0.11

O=C1c2ccccc2-c2c1c1ccccc1c(=O)n2CCCl
GI50 (SF-539; Homo sapiens, SF-539): 2.48 µM | GI50 (DU-145 [3]; Homo sapiens, DU-145): 3.5 µM | Activity [4]: Weak activity | GI50 (HOP-62; Homo sapiens, HOP-62): 3.81 µM | GI50 (HCT-116; Homo sapiens, HCT-116): 3.86 µM | GI50 (MDA-MB-435; Homo sapiens, MDA-MB-435): 3.7 µM | GI50 (OVCAR-3; Homo sapiens, OVCAR-3): 5.87 µM | GI50 (SN12C; Homo sapiens, SN12C): 4.39 µM | GI50 (UACC-62; Homo sapiens, UACC-62): 8.08 µM | MGM [2]: 4.37

CCn1c2c(c3cc(OC)c(OC)cc3c1=O)Cc1cc3c(cc1-2)OCO3
GI50 (SF-539; Homo sapiens, SF-539): > 100 µM | GI50 (DU-145 [3]; Homo sapiens, DU-145): > 100 µM | GI50 (HOP-62; Homo sapiens, HOP-62): > 100 µM | GI50 (HCT-116; Homo sapiens, HCT-116): > 100 µM | GI50 (MDA-MB-435; Homo sapiens, MDA-MB-435): > 100 µM | GI50 (OVCAR-3; Homo sapiens, OVCAR-3): > 100 µM | GI50 (SN12C; Homo sapiens, SN12C): > 100 µM | GI50 (UACC-62; Homo sapiens, UACC-62): > 100 µM | MGM [2]: 85.1

COc1cc2c(cc1OC)-c1c(c3cc(OC)c(OC)cc3c(=O)n1CCCNCCO)C2=O.Cl
GI50 (SF-539): 0.16 µM | GI50 (DU-145 [3]): 0.07 µM | GI50 (HOP-62): 0.15 µM | GI50 (HCT-116): 0.39 µM | GI50 (MDA-MB-435): 1.43 µM | GI50 (OVCAR-3): 2.28 µM | GI50 (SN12C): 0.11 µM | GI50 (UACC-62): 0.73 µM | MGM [2]: 0.68

COc1cc2c(cc1OC)-c1c(c3cc(OC)c(OC)cc3c(=O)n1CCCNCCCO)C2=O
GI50 (SF-539): 0.08 µM | GI50 (DU-145 [3]): 0.1 µM | GI50 (HOP-62): 0.07 µM | GI50 (HCT-116; Homo sapiens, HCT-116): 0.46 µM | GI50 (MDA-MB-435): 1.09 µM | GI50 (OVCAR-3; Homo sapiens, OVCAR-3): 1.9 µM | GI50 (SN12C; Homo sapiens, SN12C): 0.15 µM | GI50 (UACC-62; Homo sapiens, UACC-62): 1.51 µM | MGM [2]: 0.55

COc1cc2c(cc1OC)-c1c(c3ccccc3c(=O)n1CCCCl)C2=O
GI50 (SF-539; Homo sapiens, SF-539): > 100 µM | GI50 (DU-145 [3]; Homo sapiens, DU-145): > 100 µM | GI50 (HOP-62; Homo sapiens, HOP-62): > 100 µM | GI50 (HCT-116; Homo sapiens, HCT-116): > 100 µM | GI50 (MDA-MB-435; Homo sapiens, MDA-MB-435): > 100 µM | GI50 (OVCAR-3; Homo sapiens, OVCAR-3): > 100 µM | GI50 (SN12C; Homo sapiens, SN12C): > 100 µM | GI50 (UACC-62; Homo sapiens, UACC-62): > 100 µM | MGM [2]: 76.1

O=C1c2ccccc2-c2c1c1ccccc1c(=O)n2CCO
GI50 (SF-539; Homo sapiens, SF-539): 12.2 µM | GI50 (DU-145 [3]; Homo sapiens, DU-145): 16.4 µM | GI50 (HOP-62; Homo sapiens, HOP-62): 5.62 µM | GI50 (HCT-116; Homo sapiens, HCT-116): 4.95 µM | GI50 (MDA-MB-435; Homo sapiens, MDA-MB-435): 76.7 µM | GI50 (OVCAR-3; Homo sapiens, OVCAR-3): 74.2 µM | GI50 (SN12C; Homo sapiens, SN12C): 16.4 µM | GI50 (UACC-62; Homo sapiens, UACC-62): 18.2 µM | MGM [2]: 14.5

COc1cc2c(cc1OC)-c1c(c3cc(OC)c(OC)cc3c(=O)n1CCCNCCCCO)C2=O
GI50 (SF-539): 0.06 µM | GI50 (DU-145 [3]): 0.1 µM | GI50 (HOP-62): 0.14 µM | GI50 (HCT-116): 0.71 µM | GI50 (MDA-MB-435): 2.36 µM | GI50 (OVCAR-3): 3.52 µM | GI50 (SN12C): 0.11 µM | GI50 (UACC-62): 1.67 µM | MGM [2]: 0.85

COc1cc2c3c(n(CCCNCCCO)c(=O)c2cc1OC)-c1cc2c(cc1C3=O)OCO2
GI50 (SF-539; Homo sapiens, SF-539): 0.01 µM | GI50 (DU-145 [3]; Homo sapiens, DU-145): 0.01 µM | GI50 (HOP-62; Homo sapiens, HOP-62): 0.03 µM | GI50 (HCT-116; Homo sapiens, HCT-116): 0.04 µM | GI50 (MDA-MB-435; Homo sapiens, MDA-MB-435): 0.47 µM | GI50 (OVCAR-3; Homo sapiens, OVCAR-3): 1.19 µM | GI50 (SN12C; Homo sapiens, SN12C): 0.01 µM | GI50 (UACC-62; Homo sapiens, UACC-62): 0.01 µM | MGM [2]: 0.2

COc1cc2c(cc1OC)-c1c(c3ccccc3c(=O)n1CCCNCCO)C2=O.Cl
GI50 (SF-539; Homo sapiens, SF-539): 0.45 µM | GI50 (DU-145 [3]; Homo sapiens, DU-145): 0.44 µM | GI50 (HOP-62; Homo sapiens, HOP-62): 0.62 µM | GI50 (HCT-116; Homo sapiens, HCT-116): 0.34 µM | GI50 (MDA-MB-435; Homo sapiens, MDA-MB-435): 0.97 µM | GI50 (OVCAR-3; Homo sapiens, OVCAR-3): 3.64 µM | GI50 (SN12C; Homo sapiens, SN12C): 2.07 µM | GI50 (UACC-62; Homo sapiens, UACC-62): 0.63 µM | MGM [2]: 0.95

O=C1c2cc3c(cc2-c2c1c1ccccc1c(=O)n2CCCNCCCO)OCO3
GI50 (SF-539; Homo sapiens, SF-539): 16.2 µM | GI50 (DU-145 [3]; Homo sapiens, DU-145): 16.7 µM | GI50 (HOP-62; Homo sapiens, HOP-62): 7.17 µM | GI50 (HCT-116; Homo sapiens, HCT-116): 12.5 µM | GI50 (MDA-MB-435; Homo sapiens, MDA-MB-435): 19.9 µM | GI50 (OVCAR-3; Homo sapiens, OVCAR-3): 15 µM | GI50 (SN12C; Homo sapiens, SN12C): 14.2 µM | GI50 (UACC-62; Homo sapiens, UACC-62): > 100 µM | MGM [2]: 15.5

COc1cc2c(cc1OC)-c1c(c3cc(OC)c(OC)cc3c(=O)n1CCCNCCCCO)C2=O.Cl
GI50 (SF-539): 0.59 µM | GI50 (DU-145 [3]): 0.21 µM | GI50 (HOP-62; Homo sapiens, HOP-62): 0.26 µM | GI50 (HCT-116; Homo sapiens, HCT-116): 0.81 µM | GI50 (MDA-MB-435; Homo sapiens, MDA-MB-435): 2.09 µM | GI50 (OVCAR-3; Homo sapiens, OVCAR-3): 5.49 µM | GI50 (SN12C): 0.28 µM | GI50 (UACC-62; Homo sapiens, UACC-62): 1.76 µM | MGM [2]: 1.47

COc1cc2c3c(n(CCCN)c(=O)c2cc1OC)-c1cc2c(cc1C3=O)OCO2.Cl
GI50 (SF-539; Homo sapiens, SF-539): 0.26 µM | GI50 (DU-145 [3]; Homo sapiens, DU-145): 0.04 µM | GI50 (HOP-62; Homo sapiens, HOP-62): 0.06 µM | GI50 (HCT-116; Homo sapiens, HCT-116): 0.13 µM | GI50 (MDA-MB-435; Homo sapiens, MDA-MB-435): 1.21 µM | GI50 (OVCAR-3; Homo sapiens, OVCAR-3): 0.31 µM | GI50 (SN12C; Homo sapiens, SN12C): 0.31 µM | GI50 (UACC-62; Homo sapiens, UACC-62): 0.25 µM | MGM [2]: 0.16
